Source: ChEMBL document CHEMBL5247575 (J Med Chem, 2018)

system: Pseudomonas aeruginosa; experiment: Synergistic antibacterial activity against Pseudomonas aeruginosa 839 assessed as cefepime MIC at 8 ug/ml by broth microdilution method; type: functional; settings: dose 8 µg/ml

Row | Structure (SMILES) | MIC [µg/mL]
1 | O=C(NNC(=O)[C@@H]1CC[C@@H]2CN1C(=O)N2OS(=O)(=O)O)[C@@H]1CCCNC1 [ZIDEBACTAM] | 0.5

system: Acinetobacter baumannii; experiment: Synergistic antibacterial activity against ADC deleted Acinetobacter baumannii transfected with pWH1266 producing OXA-24/40 assessed as cefepime MIC at 8 ug/ml by broth microdilution method; type: functional; settings: dose 8 µg/ml

Row | Structure (SMILES) | MIC [µg/mL]
2 | O=C(NNC(=O)[C@@H]1CC[C@@H]2CN1C(=O)N2OS(=O)(=O)O)[C@@H]1CCCNC1 [ZIDEBACTAM] | 16

system: Klebsiella pneumoniae; experiment: Synergistic antibacterial activity against Klebsiella pneumoniae 1108/1989 producing KPC-3 assessed as meropenem MIC at 4 ug/ml by broth microdilution method; type: functional; settings: dose 4 µg/ml
Procedure, shortened: (§1)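 Broth microdilution per CLSI guidelines, using custom frozen panels. […] Each partner drug was also tested alone. MICs were run in triplicate and the modal value is reported.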

Row | Structure (SMILES) | MIC [µg/mL]
3 | O=C(NNC(=O)[C@@H]1CC[C@@H]2CN1C(=O)N2OS(=O)(=O)O)[C@@H]1CCCNC1 [ZIDEBACTAM] | ≤ 0.12

system: Acinetobacter baumannii; experiment: Synergistic antibacterial activity against Acinetobacter baumannii PR359 producing OXA-23 assessed as cefepime MIC at 4 ug/ml by broth microdilution method; type: functional; settings: dose 4 µg/ml

Row | Structure (SMILES) | MIC [µg/mL]
4 | O=C(NNC(=O)[C@@H]1CC[C@@H]2CN1C(=O)N2OS(=O)(=O)O)[C@@H]1CCCNC1 [ZIDEBACTAM] | 8

system: Klebsiella pneumoniae; experiment: Synergistic antibacterial activity against Klebsiella pneumoniae 11978 producing OXA-48 assessed as meropenem MIC at 8 ug/ml by broth microdilution method; type: functional; settings: dose 8 µg/ml; procedure, shortened: as §1

Row | Structure (SMILES) | MIC [µg/mL]
5 | O=C(NNC(=O)[C@@H]1CC[C@@H]2CN1C(=O)N2OS(=O)(=O)O)[C@@H]1CCCNC1 [ZIDEBACTAM] | ≤ 0.12

system: Escherichia coli; experiment: Synergistic antibacterial activity against Escherichia coli DH10B transfected with pBC SK (-) KPC-2 assessed as meropenem MIC at 8 ug/ml by broth microdilution method; type: functional; settings: dose 8 µg/ml

Row | Structure (SMILES) | MIC [µg/mL]
6 | O=C(NNC(=O)[C@@H]1CC[C@@H]2CN1C(=O)N2OS(=O)(=O)O)[C@@H]1CCCNC1 [ZIDEBACTAM] | ≤ 0.12

target: not listed separately; experiment: Binding affinity to bacteria ADC-7 assessed as dissociation constant; settings: not given

Row | Structure (SMILES) | Kd [nM]
7 | O=C(NNC(=O)[C@@H]1CC[C@@H]2CN1C(=O)N2OS(=O)(=O)O)[C@@H]1CCCNC1 [ZIDEBACTAM] | 32

system: Klebsiella pneumoniae; experiment: Synergistic antibacterial activity against Klebsiella pneumoniae jefferson 1773 producing OXA-181 assessed as cefepime MIC at 8 ug/ml by broth microdilution method; type: functional; settings: dose 8 µg/ml

Row | Structure (SMILES) | MIC [µg/mL]
8 | O=C(NNC(=O)[C@@H]1CC[C@@H]2CN1C(=O)N2OS(=O)(=O)O)[C@@H]1CCCNC1 [ZIDEBACTAM] | ≤ 0.12

system: Acinetobacter baumannii; experiment: Synergistic antibacterial activity against Acinetobacter baumannii PR381 producing OXA-24/40 assessed as meropenem MIC at 8 ug/ml by broth microdilution method; type: functional; settings: dose 8 µg/ml

Row | Structure (SMILES) | MIC [µg/mL]
9 | O=C(NNC(=O)[C@@H]1CC[C@@H]2CN1C(=O)N2OS(=O)(=O)O)[C@@H]1CCCNC1 [ZIDEBACTAM] | > 16

system: Acinetobacter baumannii; experiment: Synergistic antibacterial activity against Acinetobacter baumannii PR440 producing OXA-23/24/40 assessed as cefepime MIC at 8 ug/ml by broth microdilution method; type: functional; settings: dose 8 µg/ml

Row | Structure (SMILES) | MIC [µg/mL]
10 | O=C(NNC(=O)[C@@H]1CC[C@@H]2CN1C(=O)N2OS(=O)(=O)O)[C@@H]1CCCNC1 [ZIDEBACTAM] | > 16

system: Klebsiella pneumoniae; experiment: Synergistic antibacterial activity against Klebsiella pneumoniae CAV 1543 producing OXA-48 assessed as meropenem MIC at 4 ug/ml by broth microdilution method; type: functional; settings: dose 4 µg/ml

Row | Structure (SMILES) | MIC [µg/mL]
11 | O=C(NNC(=O)[C@@H]1CC[C@@H]2CN1C(=O)N2OS(=O)(=O)O)[C@@H]1CCCNC1 [ZIDEBACTAM] | ≤ 0.12

system: Escherichia coli; experiment: Synergistic antibacterial activity against Escherichia coli DH10B transfected with pBC SK (-) KPC-3 assessed as cefepime MIC at 8 ug/ml by broth microdilution method; type: functional; settings: dose 8 µg/ml

Row | Structure (SMILES) | MIC [µg/mL]
12 | O=C(NNC(=O)[C@@H]1CC[C@@H]2CN1C(=O)N2OS(=O)(=O)O)[C@@H]1CCCNC1 [ZIDEBACTAM] | ≤ 0.12

system: Klebsiella pneumoniae; experiment: Synergistic antibacterial activity against Klebsiella pneumoniae CAV 1636 producing OXA-181 assessed as cefepime MIC at 4 ug/ml by broth microdilution method; type: functional; settings: dose 4 µg/ml

Row | Structure (SMILES) | MIC [µg/mL]
13 | O=C(NNC(=O)[C@@H]1CC[C@@H]2CN1C(=O)N2OS(=O)(=O)O)[C@@H]1CCCNC1 [ZIDEBACTAM] | ≤ 0.12

system: Klebsiella pneumoniae; experiment: Synergistic antibacterial activity against Klebsiella pneumoniae 901/1860 producing KPC-3 assessed as meropenem MIC at 4 ug/ml by broth microdilution method; type: functional; settings: dose 4 µg/ml

Row | Structure (SMILES) | MIC [µg/mL]
14 | O=C(NNC(=O)[C@@H]1CC[C@@H]2CN1C(=O)N2OS(=O)(=O)O)[C@@H]1CCCNC1 [ZIDEBACTAM] | ≤ 0.12

system: Acinetobacter baumannii; experiment: Synergistic antibacterial activity against Acinetobacter baumannii PR323 producing OXA-24/40 assessed as meropenem MIC at 8 ug/ml by broth microdilution method; type: functional; settings: dose 8 µg/ml

Row | Structure (SMILES) | MIC [µg/mL]
15 | O=C(NNC(=O)[C@@H]1CC[C@@H]2CN1C(=O)N2OS(=O)(=O)O)[C@@H]1CCCNC1 [ZIDEBACTAM] | > 16

system: Escherichia coli; experiment: Synergistic antibacterial activity against Escherichia coli DH10B transfected with pBC SK (-) OXA-48 assessed as cefepime MIC at 8 ug/ml by broth microdilution method; type: functional; settings: dose 8 µg/ml; procedure, shortened: as §1

Row | Structure (SMILES) | MIC [µg/mL]
16 | O=C(NNC(=O)[C@@H]1CC[C@@H]2CN1C(=O)N2OS(=O)(=O)O)[C@@H]1CCCNC1 [ZIDEBACTAM] | ≤ 0.12

system: Klebsiella pneumoniae; experiment: Synergistic antibacterial activity against Klebsiella pneumoniae jefferson 1775 producing OXA-48 assessed as meropenem MIC at 8 ug/ml by broth microdilution method; type: functional; settings: dose 8 µg/ml

Row | Structure (SMILES) | MIC [µg/mL]
17 | O=C(NNC(=O)[C@@H]1CC[C@@H]2CN1C(=O)N2OS(=O)(=O)O)[C@@H]1CCCNC1 [ZIDEBACTAM] | ≤ 0.12

system: Acinetobacter baumannii; experiment: Synergistic antibacterial activity against Acinetobacter baumannii PR474 producing OXA-23/24/40 assessed as cefepime MIC at 8 ug/ml by broth microdilution method; type: functional; settings: dose 8 µg/ml

Row | Structure (SMILES) | MIC [µg/mL]
18 | O=C(NNC(=O)[C@@H]1CC[C@@H]2CN1C(=O)N2OS(=O)(=O)O)[C@@H]1CCCNC1 [ZIDEBACTAM] | 8

system: Klebsiella pneumoniae; experiment: Synergistic antibacterial activity against Klebsiella pneumoniae 1084/1957 producing KPC-3 assessed as cefepime MIC at 8 ug/ml by broth microdilution method; type: functional; settings: dose 8 µg/ml; procedure, shortened: as §1

Row | Structure (SMILES) | MIC [µg/mL]
19 | O=C(NNC(=O)[C@@H]1CC[C@@H]2CN1C(=O)N2OS(=O)(=O)O)[C@@H]1CCCNC1 [ZIDEBACTAM] | ≤ 0.12
